According to the RNAGym collection of RNA variant scans (doi:10.1126/science.aae0568):
Variants at the floor of the assay were thinned out.

B1: tRNA (parent)
chain: GUUCCGUUGGCGUAAUGGUAACGCGUCUCCCUCCUAAGGAGAAGACUGCGGGUUCGAGUCCCGUACGGAACG

Variants of: B1
Experiment: yeast fitness relative to wild type (ratio to wild type); higher = fitter; tRNA-Arg(CCU), competitive growth, 37 C, YPD
Procedure, shortened: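 The tRNA-Arg(CCU) gene variants were made by chemical synthesis with a 3% per-site mutation rate at 69 sites and inserted at the native genomic locus of Saccharomyces cerevisiae. After pooling, the strains were competed in YPD at 37°C for 24 hours in six parallel replicates. Gene amplicons from the start population and each end population were read by 100-nucleotide paired-end sequencing, and Darwinian fitness relative to wild type was taken from genotype frequency changes. Genotypes needed ≥ 100 starting reads, and estimates < 0.5 were set to 0.5.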

For GUUCCGUUGGCGUAAAGGUAAUGCGCCUCCCUCCUAAGGAGAAGACUGCGGGUGCGAGUCCCGUACGGAACG [U16A C22U U26C U54G], which yeast fitness is on record?
Its yeast fitness is at most 0.5.

Which yeast fitness does the source give for GUUCCGUUGGCGUAAAGGUAAUGCGUCCCCCCCCUAAGGAGGAGACUGCGGGUUGGAGUCCCGUACGGAACG [U16A C22U U28C U32C A42G C55G] here?
Its yeast fitness is at most 0.5.

Which yeast fitness does the source give for GUUCCGUUGGCGUAAAGGUAACGAGUCUCGCUCUUAAGGAGAAGACCGCGGGUUCGAGUCCCGUACGGAACG [U16A C24A C30G C34U U47C] here?
Its yeast fitness is at most 0.5.

Which yeast fitness does the source give for GUUCCGUUGGCGUAAAGGUAACGGGUCUCCCUCCUAAGGAGACGACUGCGGGUUCGAGUCCCAUACGGAACG [U16A C24G A43C G63A] here?
Its yeast fitness is at most 0.5.

For GUUCCGUUGGCGUAAAGGUAACGGGUCUCCCUCCGAAGGAGAAGACUGCGGGUUCGAGUCCCGUACGGAACG [U16A C24G U35G], which yeast fitness is on record?
The yeast fitness was at most 0.5.

With GUUCCGUUGGCGUAAAGGUAACGGGUCUCCCUCCUAAGGAGAAGACCGCGGGUUCGAGUCCCGUACGGAACG [U16A C24G U47C] as the variant, how does the yeast fitness read?
Its yeast fitness is 0.536.

For GUUCCGUUGGCGUAAAGGUAACGUGUCUCCCUCCUAAGGAGUAGUCUGCGGGAUCAAGUCCCGUACGGAACG [U16A C24U A42U A45U U53A G56A], which yeast fitness is on record?
Its yeast fitness is at most 0.5.

For GUUCCGUUGGCGUAAAGGUAACGUGUCUCGCUCCAAAGGAGAAGACUGAGGGUUCGAGUCCCGUACCGAACG [U16A C24U C30G U35A C49A G67C], which yeast fitness is on record?
Its yeast fitness is 0.751.

For GUUCCGUUGGCGUAAAGGUAACGUGUCUCCCUUCUUAGGUGAAGACUGCGGGUUCGAGUCCCGUACGGAACG [U16A C24U C33U A36U A40U], which yeast fitness is on record?
The yeast fitness was at most 0.5.

For GUUCCGUUGGCGUAAAGGUAACGUGUCUCCCUCAUAAGGAGAAGACUGCGGGUUCGAGUCCAGUGCGGAACG [U16A C24U C34A C62A A65G], which yeast fitness is on record?
The yeast fitness was at most 0.5.

With GUUCCGUUGGCGUAAAGGUAACGUGUCUCCCUCGUAACGAGAAGACUGCGGGUUCGAGUCCCGUACGGAACG [U16A C24U C34G G38C] as the variant, how does the yeast fitness read?
The yeast fitness was at most 0.5.

With GUUCCGUUGGCGUAAAGGUAACGUGUCUCCCUCCUAAGGAGAAGACUGCGGGUUUGAGUCCCGUACGGAACG [U16A C24U C55U] as the variant, how does the yeast fitness read?
Its yeast fitness is 0.913.

Which yeast fitness does the source give for GUUCCGUUGGCGUAAAGGUAACGUGUCUCCCUCCUAAGGAGAACACUGCGGGUUCGAGUCCCGUACGGAACG [U16A C24U G44C] here?
The yeast fitness was 0.6.

With GUUCCGUUGGCGUAAAGGUAACGUGUCUCCCUCCUAAGGAGAACACUGCGGGUUCGAGUCUCGUACGGAACG [U16A C24U G44C C61U] as the variant, how does the yeast fitness read?
Its yeast fitness is 0.66.

With GUUCCGUUGGCGUAAAGGUAACGCGUAUCCCUCCUAAGGAGAAGACUGCGGGUUCGAGUCCGGUACGGAACG [U16A C27A C62G] as the variant, how does the yeast fitness read?
The yeast fitness was at most 0.5.

Which yeast fitness does the source give for GUUCCGUUGGCGUAAAGGUAACGCGUGUCCCUCCUAAGGAGAAGACUGAGGGUUCGAGUCCCGUACGGGACG [U16A C27G C49A A69G] here?
Its yeast fitness is 0.532.

With GUUCCGUUGGCGUAAAGGUAACGCGUGUCCCUCCUAAGGAGAAGACUGCGGGUUCGAGUCCCGCAUAGAACG [U16A C27G U64C C66U G67A] as the variant, how does the yeast fitness read?
Its yeast fitness is at most 0.5.

With GUUCCGUUGGCGUAAAGGUAACGCGUUUCCCUCCUAAGGAGAAGACUGUGGGUUCGAGUCCCGUACGGAACG [U16A C27U C49U] as the variant, how does the yeast fitness read?
The yeast fitness was 0.61.

With GUUCCGUUGGCGUAAAGGUAACGCGUUUCCCUCCUAAAGAGAAGACUGCGGGUUCGAGUGCCGUCCGGAACG [U16A C27U G38A C60G A65C] as the variant, how does the yeast fitness read?
The yeast fitness was at most 0.5.

For GUUCCGUUGGCGUAAAGGUAACGCGUCUGCCUCCUAAGGAGGAGAGUGCGGGUUCGAGUCCCGUUCGGAACG [U16A C29G A42G C46G A65U], which yeast fitness is on record?
Its yeast fitness is at most 0.5.

For GUUCCGUUGGCGUAAAGGUAACGCGUCUGCGUCCUAAGGAGAAGACUGCGGGUUAGAGUCCUGUACGGCACG [U16A C29G C31G C55A C62U A69C], which yeast fitness is on record?
Its yeast fitness is at most 0.5.

For GUUCCGUUGGCGUAAAGGUAACGCGUCUGCCUCCUAAGGAGAAGAUUGUGGGUUCGAGGCCCGUUCGAAACG [U16A C29G C46U C49U U59G A65U G68A], which yeast fitness is on record?
The yeast fitness was 0.537.

For GUUCCGUUGGCGUAAAGGUAACGCGUCUGCCUCCUAAGGACAAGUCUGCGGGUUCGAGUCCCGUACGGAACG [U16A C29G G41C A45U], which yeast fitness is on record?
Its yeast fitness is at most 0.5.

Which yeast fitness does the source give for GUUCCGUUGGCGUAAAGGUAACGCGUCUUCCUCCUAGGGAGAAGACUGCGGGUUCGAGUCCCGUACGGAACG [U16A C29U A37G] here?
Its yeast fitness is at most 0.5.

Which yeast fitness does the source give for GUUCCGUUGGCGUAAAGGUAACGCGUCUUCCUCCUAAGGAGAAGGUUGCGGGUUCGAGUCCCGUACGGUACG [U16A C29U A45G C46U A69U] here?
Its yeast fitness is at most 0.5.

Which yeast fitness does the source give for GUUCCGUUGGCGUAAAGGUAACGCGUCUCACUCCUAAGGAGAAGACUGCGGGUUCGAGUCCCGUACGGAACG [U16A C30A] here?
The yeast fitness was 0.912.

Which yeast fitness does the source give for GUUCCGUUGGCGUAAAGGUAACGCGUCUCACUCCUAAGGAGACGACUGCGGGUUCGAGUCCCGUACGGAACG [U16A C30A A43C] here?
The yeast fitness was 1.04.

Which yeast fitness does the source give for GUUCCGUUGGCGUAAAGGUAACGCGUCUCACUCCUAAGGAGAAGACUGCGGGUUCGAGUCCCGUACGGUACG [U16A C30A A69U] here?
Its yeast fitness is 0.979.

With GUUCCGUUGGCGUAAAGGUAACGCGUCUCACUCCGAAGGAGAAGACUGCGGGUUCGAGUCCCGUACGGAACG [U16A C30A U35G] as the variant, how does the yeast fitness read?
Its yeast fitness is at most 0.5.

With GUUCCGUUGGCGUAAAGGUAACGCGUCUCGCUCCUAAGGAGAAGACUGCGGGUUCGAGUCCCGUACGGAACG [U16A C30G] as the variant, how does the yeast fitness read?
The yeast fitness was 0.567.

Which yeast fitness does the source give for GUUCCGUUGGCGUAAAGGUAACGCGUCUCGCUCCUACGGAGAAGACUGCGGGUUCGAGUCCCGUACGCAACG [U16A C30G A37C G68C] here?
The yeast fitness was at most 0.5.

Which yeast fitness does the source give for GUUCCGUUGGCGUAAAGGUAACGCGUCUCGCUCCUAAGGGGAAGACUGCGGGUCCGAGUCCCGUACGGAACG [U16A C30G A40G U54C] here?
The yeast fitness was at most 0.5.

Which yeast fitness does the source give for GUUCCGUUGGCGUAAAGGUAACGCGUCUCGCUCCUAAGGAGAACACUGCGGGUUCGAGUCCCGUACGGAACG [U16A C30G G44C] here?
Its yeast fitness is at most 0.5.

With GUUCCGUUGGCGUAAAGGUAACGCGUCUCGCUCCUAAGGAGAACACUGCGGGUUCGAGUCACGUACGGAACG [U16A C30G G44C C61A] as the variant, how does the yeast fitness read?
The yeast fitness was at most 0.5.

For GUUCCGUUGGCGUAAAGGUAACGCGUCUCGCUCCUAAGGAGAAGACUGCAGGUUCGAGUCCCGUACGGAGCG [U16A C30G G50A A70G], which yeast fitness is on record?
Its yeast fitness is at most 0.5.

With GUUCCGUUGGCGUAAAGGUAACGCGUCUCUCUCCUAAGGAGAAGACUGCGGGUUCGAGUCCCGUACGGAACG [U16A C30U] as the variant, how does the yeast fitness read?
The yeast fitness was 0.817.

For GUUCCGUUGGCGUAAAGGUAACGCGUCUCUCUCCUUAGGAGAAGACUGCGGGUUCGAGUCCCAUACGGAACG [U16A C30U A36U G63A], which yeast fitness is on record?
Its yeast fitness is at most 0.5.

For GUUCCGUUGGCGUAAAGGUAACGCGUCUCUCUCCUAAGGCGAAGACUGCGGGUUCGAGUCCCGUACGGAACG [U16A C30U A40C], which yeast fitness is on record?
Its yeast fitness is at most 0.5.
